Laboratory results as given in ChEMBL document CHEMBL4814017, “Discovery and optimization of novel 3-benzyl-N-phenyl-1H-pyrazole-5-carboxamides as bifunctional antidiabetic agents stimulating both insulin secretion and glucose uptake” (Eur J Med Chem, 2021).
Calls of active or inactive are those of the source. No cut-off for these calls is given here.

Legend:
[1] = Cytotoxicity against rat INS1 cells assessed as cell viability at 10 uM incubated for 24 hrs by MTT assay relative to untreated control; format: cell-based; details: read-out: Activity
[2] = Induction of insulin secretion in rat INS-1 cells assessed as glucose stimulation index at 10 uM followed by stimulated with 16.7 mM glucose measured after 1 hrs by ELISA relative to basal insulin level; format: functional, INS1
Method in brief: (§1)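 Rat insulinoma INS-1 cells grown in RPMI 1640 with 11 mM glucose, 10% FBS, HEPES, pyruvate and 2-mercaptoethanol. After 24 h seeding, cells washed in KRB pH 7.4 with 3.3 mM glucose, starved 2 h, given compound for 30 min, then 3.3 mM (basal) or 16.7 mM glucose for 1 h. Insulin measured by rat insulin ELISA at 450 nm. GSI = stimulated/basal insulin. Triplicate, mean ± SD. Gliclazide control.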

[3] = Induction of insulin secretion in rat INS-1 cells assessed as glucose stimulation index at 5 uM followed by stimulated with 16.7 mM glucose measured after 1 hrs by ELISA relative to basal insulin level; format: functional, INS1; method in brief: as §1
[4] = Cytotoxicity against human LX2 cells assessed as reduction in cell viability incubated for 24 hrs by MTT assay; format: cell-based; details: lx-2, 24 h
[5] = test system: 3T3-L1; assay: Cytotoxicity against mouse 3T3-L1 cells assessed as reduction in cell viability incubated for 24 hrs by MTT assay; format: cell-based; details: 3t3-l1, 24 h
[6] = test system: INS1; assay: Activation of PI3K/Akt signalling pathway in rat INS1 cells assessed as increase in p-Akt expression at 2.5 to 10 uM after 24 hrs by Western blot analysis; format: cell-based; details: filed as activator, dose 2.5-10 µM
Method in brief: (§2)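 INS-1 cells seeded in 6-well plates, grown 24 h, then treated 24 h with 0, 2.5, 5 or 10 µM; vehicle control 0.5% DMSO. Lysed in RIPA with 1 mM PMSF at 4 °C, protein by BCA. Blots probed for p-IRS-2 (Ser731), IRS-2, p-PI3K, PI3K, p-Akt (Ser473), Akt, PPAR-γ, PDX-1 and GAPDH, HRP anti-rabbit secondary, ECL detection, densitometry. Triplicate, n = 3, SD.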

[7] = test system: INS1; assay: Activation of PI3K/Akt signalling pathway in rat INS1 cells assessed as increase in p-PI3K expression at 2.5 to 10 uM after 24 hrs by Western blot analysis; format: cell-based; details: filed as activator, dose 2.5-10 µM; method in brief: as §2
[8] = test system: INS1; assay: Activation of PI3K/Akt signalling pathway in rat INS1 cells assessed as increase in p-IRS2 expression at 2.5 to 10 uM after 24 hrs by Western blot analysis; format: cell-based; details: filed as activator, dose 2.5-10 µM; method in brief: as §2
[9] = test system: INS1; assay: Induction of PPARgamma expression in rat INS1 cells at 2.5 to 10 uM after 24 hrs by Western blot analysis; format: functional, cell-based; details: dose 2.5-10 µM; method in brief: as §2
[10] = test system: INS1; assay: Induction of PDX-1 expression in rat INS-1 cells at 2.5 to 10 uM after 24 hrs by Western blot analysis; format: functional, cell-based; details: dose 2.5-10 µM; method in brief: as §2
[11] = test system: C2C12; assay: Induction of glucose uptake in mouse C2C12 cells incubated for 16 hrs in absence of insulin by 2-NBDG uptake assay; format: functional, cell-based; details: dose microM <=50, time 16.0 hrs
Method in brief: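 Differentiated C2C12 myotubes (4 days, DMEM with 2% horse serum) held 16 h in DMEM with 2% BSA and 10% FBS, with or without compound and without insulin, after which basal glucose uptake was measured.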

[12] = test system: C2C12; assay: Activation of PI3K/Akt signalling pathway in mouse C2C12 cells assessed as increase in p-Akt expression upto 50 uM incubated for 16 hrs by Western blot analysis; format: cell-based; details: filed as activator, dose microM <=50, time 16.0 hrs
Method in brief: (§3)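 C2C12 myoblasts grown in DMEM to 90% confluence and differentiated 4 days in DMEM with 2% horse serum. Myotubes then held 16 h in DMEM with 2% BSA and 10% FBS with 0, 5, 10, 20 or 50 µM compound. Western blot for MG53, IRS-1, p-PI3K, PI3K, p-Akt, Akt and GAPDH.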

[13] = test system: C2C12; assay: Activation of PI3K/Akt signalling pathway in mouse C2C12 cells assessed as increase in p-PI3K expression upto 50 uM incubated for 16 hrs by Western blot analysis; format: cell-based; details: filed as activator, dose microM <=50, time 16.0 hrs; method in brief: as §3
[14] = test system: C2C12; assay: Upregulation of IRS-1 level in mouse C2C12 cells upto 50 uM after 16 hrs by Western blot analysis; format: functional, cell-based; details: dose microM <=50, time 16.0 hrs; method in brief: as §3
[15] = test system: C2C12; assay: Downregulation of MG53 level in mouse C2C12 cells after 16 hrs by Western blot analysis; format: functional, cell-based; details: dose microM <=50, time 16.0 hrs; method in brief: as §3

Row | SMILES | viability at 24 h, 10 µM [1] | Activity_index [2] | Activity_index [3] | further results
1 | COC(=O)c1ccc(NC(=O)c2cc(Cc3ccc(OC)cc3)n[nH]2)cc1 | 99.2% | 1.85 |  | 
2 | COc1ccc(OC)c(NC(=O)c2cc(Cc3ccc(Cl)cc3)n[nH]2)c1 | 97.9% |  | 3.25 | 
3 | CC(C)(C)c1ccc(NC(=O)c2cc(Cc3ccc(Cl)cc3)n[nH]2)cc1 | 97.5% | 4.89 |  | 
4 | O=C(Nc1ccc2c(c1)OCO2)c1cc(Cc2ccc(Cl)cc2)n[nH]1 | 101% |  | 1.29 | 
5 | COc1ccccc1NC(=O)c1cc(Cc2ccc(Cl)cc2)n[nH]1 | 98.1% |  | 1.56 | 
6 | COC(=O)c1ccc(NC(=O)c2cc(Cc3ccc(Cl)cc3)n[nH]2)cc1 | 101% | 1.48 |  | 
7 | COc1ccc(NC(=O)c2cc(Cc3ccc(F)cc3)n[nH]2)cc1 | 95.6% | 2.03 |  | 
8 | O=C(Nc1ccccc1)c1cc(Cc2ccc(Cl)cc2)n[nH]1 | 109% | 5.24 |  | 
9 | COc1ccc(Cc2cc(C(=O)Nc3ccccc3)[nH]n2)cc1 | 105% | 4.4 |  | 
10 | COc1ccccc1NC(=O)c1cc(Cc2ccc(F)cc2)n[nH]1 | 104% |  | 3.67 | 
11 | O=C(Nc1ccccc1)c1cc(Cc2ccc(F)cc2)n[nH]1 | 100% | 2 |  | 
12 | COc1ccc(Cc2cc(C(=O)Nc3ccc(OC)cc3OC)[nH]n2)cc1 | 101% |  | 1.58 | 
13 | COc1ccc(NC(=O)c2cc(C(=O)c3ccc(Cl)cc3)n[nH]2)c(OC)c1 | 100% |  | 1.49 | 
14 | COc1ccc(Cc2cc(C(=O)Nc3ccc(OC)cc3)[nH]n2)cc1 | 105% | 1.66 |  | 
15 | COc1ccc(Cc2cc(C(=O)Nc3ccc(C(F)(F)F)cc3)[nH]n2)cc1 | 98.4% | 2.07 |  | 
16 | COc1ccc(Cc2cc(C(=O)Nc3ccccc3OC)[nH]n2)cc1 | 101% |  | 1.66 | 
17 | COc1ccc(Cc2cc(C(=O)Nc3cccc(OC)c3OC)[nH]n2)cc1 | 98.9% |  | 1.13 | 
18 | COc1cccc(NC(=O)c2cc(Cc3ccc(Cl)cc3)n[nH]2)c1OC | 98.8% |  | 1.85 | 
19 | COc1cccc(NC(=O)c2cc(Cc3ccc(Cl)cc3)n[nH]2)c1 | 96.5% |  | 1.54 | 
20 | COC(=O)c1ccc(NC(=O)c2cc(Cc3ccc(F)cc3)n[nH]2)cc1 | 102% | 1.42 |  | 
21 | O=C(Nc1ccc(F)cc1)c1cc(Cc2ccc(Cl)cc2)n[nH]1 | 94.9% | 6.73 |  | 

Row | SMILES | viability at 24 h, 10 µM [1] | Activity_index [2] | Activity_index [3] | further results
22 | O=C(Nc1ccc2c(c1)OCO2)c1cc(Cc2ccc(F)cc2)n[nH]1 | 97.6% |  | 1.25 | 
23 | Cc1ccc(S(=O)(=O)NC(=O)NN2CC3CCCC3C2)cc1 (stereo not drawn) [GLICLAZIDE] | 98.7% | 5.86 | 4.22 | 
24 | COc1ccc(N(C)C(=O)c2cc(Cc3ccc(Cl)cc3)n[nH]2)c(OC)c1 | 93.3% |  | 1.33 | 
25 | CC(C)(C)c1ccc(NC(=O)c2cc(Cc3ccc(F)cc3)n[nH]2)cc1 | 98.6% | 1.96 |  | 
26 | COc1ccc(NC(=O)c2cc(Cc3ccc(Cl)cc3)n[nH]2)cc1 | 101% | 7.59 | 2.6 | 
27 | COc1ccc(Cc2cc(C(=O)Nc3cc(OC)ccc3OC)[nH]n2)cc1 | 100% |  | 2.35 | 
28 | O=C(Nc1ccc(F)cc1)c1cc(Cc2ccc(F)cc2)n[nH]1 | 100% | 1.86 |  | 
29 | COc1ccc(Cc2cc(C(=O)Nc3ccc(F)cc3)[nH]n2)cc1 | 105% | 2.49 |  | 
30 | COc1cccc(NC(=O)c2cc(Cc3ccc(F)cc3)n[nH]2)c1OC | 102% |  | 1.16 | 
31 | COc1ccc(OC)c(NC(=O)c2cc(Cc3ccc(F)cc3)n[nH]2)c1 | 104% |  | 1.52 | 
32 | COc1ccc(Cc2cc(C(=O)Nc3cccc(OC)c3)[nH]n2)cc1 | 102% |  | 1.55 | 
33 | O=C(Nc1ccc(C(F)(F)F)cc1)c1cc(Cc2ccc(F)cc2)n[nH]1 | 92.8% | 2.02 |  | 
34 | COc1ccc(NC(=O)c2cc(Cc3ccc(F)cc3)n[nH]2)c(OC)c1 | 99.9% |  | 1.93 | 
35 | COc1ccc(NC(=O)c2cc(Cc3ccc(Cl)cc3)nn2C)c(OC)c1 | 96.2% |  | 1.37 | 
36 | O=C(Nc1ccc(C(F)(F)F)cc1)c1cc(Cc2ccc(Cl)cc2)n[nH]1 | 102% | 1.69 |  | 
37 | COc1ccc(Cc2cc(C(=O)Nc3ccc(C(C)(C)C)cc3)[nH]n2)cc1 | 99.4% | 1.64 |  | 
38 | COc1ccc(NC(=O)c2cc(Cc3ccccc3Cl)n[nH]2)c(OC)c1 | 102% |  | 2.43 | 
39 | COc1cccc(NC(=O)c2cc(Cc3ccc(F)cc3)n[nH]2)c1 | 101% |  | 7.49 | 
40 | COc1ccc(NC(=O)c2cc(Cc3ccc(Cl)cc3)n[nH]2)c(OC)c1 | 96.3% |  | 14.9 | Activity [4]: Non-Toxic; Activity [5]: Non-Toxic; Activity [6]: Dose-Dependent Effect; Activity [7]: Dose-Dependent Effect; Activity [8]: Dose-Dependent Effect; Activity [9]: Active; Activity [10]: Active; Activity [11]: Dose-Dependent Effect; Activity [12]: Active; Activity [13]: Active; Activity [14]: Active; inhibition [15]: Dose-Dependent Effect
41 | COc1ccc(Cc2cc(C(=O)Nc3ccc4c(c3)OCO4)[nH]n2)cc1 | 102% |  | 1.13 | 
42 | COc1ccc(NC(=O)c2cc(Cc3cccc(Cl)c3)n[nH]2)c(OC)c1 | 97.7% |  | 1.29 | 
